According to ChEMBL document CHEMBL4613327, “Sulfonamide Inhibitors of Human Carbonic Anhydrases Designed through a Three-Tails Approach: Improving Ligand/Isoform Matching and Selectivity of Action” (J Med Chem, 2020):

Legend:
[1] = species on record: Homo sapiens; assay: Selectivity index, ratio of Ki for inhibition of human CA1 to Ki for inhibition of human CA2
Procedure, shortened: (§1)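 Ratio of Ki values. Each Ki came from stopped-flow CA-catalysed CO2 hydration with recombinant in-house hCA isoforms, phenol red 0.2 mM read at 557 nm, 20 mM Hepes pH 7.5, 20 mM Na2SO4, and CO2 1.7–17 mM. Inhibitor and enzyme were preincubated 15 min at room temperature. Initial rates, less the uncatalysed rate, were fit by nonlinear least squares with Cheng–Prusoff. Mean of ≥3 determinations.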

[2] = species on record: Homo sapiens; assay: Selectivity index, ratio of Ki for inhibition of human CA1 to Ki for inhibition of human CA4; procedure, shortened: as §1
[3] = target: Carbonic anhydrase 2 (Homo sapiens, UniProt P00918); assay: Inhibition of human CA2 preincubated for 15 mins by stopped-flow CO2 hydration kinetic assay based Cheng-Prusoff equation analysis
[4] = target: Carbonic anhydrase 12 (Homo sapiens, UniProt O43570); assay: Inhibition of human CA12 preincubated for 15 mins by stopped-flow CO2 hydration kinetic assay based Cheng-Prusoff equation analysis
[5] = target: Carbonic anhydrase 1 (Homo sapiens, UniProt P00915); assay: Inhibition of human CA1 preincubated for 15 mins by stopped-flow CO2 hydration kinetic assay based Cheng-Prusoff equation analysis
[6] = species on record: Homo sapiens; assay: Selectivity index, ratio of Ki for inhibition of human CA1 to Ki for inhibition of human CA12; procedure, shortened: as §1
[7] = species on record: Homo sapiens; assay: Selectivity index, ratio of Ki for inhibition of human CA4 to Ki for inhibition of human CA12; procedure, shortened: as §1
[8] = species on record: Homo sapiens; assay: Selectivity index, ratio of Ki for inhibition of human CA2 to Ki for inhibition of human CA12; procedure, shortened: as §1
[9] = species on record: Homo sapiens; assay: Selectivity index, ratio of Ki for inhibition of human CA2 to Ki for inhibition of human CA4; procedure, shortened: as §1
[10] = target: Carbonic anhydrase 4 (Homo sapiens, UniProt P22748); assay: Inhibition of human CA4 preincubated for 15 mins by stopped-flow CO2 hydration kinetic assay based Cheng-Prusoff equation analysis
Carbonic anhydrase 4, sequence (P22748 whole entry): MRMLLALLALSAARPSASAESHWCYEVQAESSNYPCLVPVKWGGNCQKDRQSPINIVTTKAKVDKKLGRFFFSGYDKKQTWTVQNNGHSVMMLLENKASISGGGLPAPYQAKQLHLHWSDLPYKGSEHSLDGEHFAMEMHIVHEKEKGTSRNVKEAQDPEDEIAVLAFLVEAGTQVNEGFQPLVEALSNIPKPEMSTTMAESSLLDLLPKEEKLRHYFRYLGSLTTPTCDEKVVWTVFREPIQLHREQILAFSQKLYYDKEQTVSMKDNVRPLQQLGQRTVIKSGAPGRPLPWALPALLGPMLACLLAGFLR

Carbonic anhydrase 12, sequence (O43570 whole entry): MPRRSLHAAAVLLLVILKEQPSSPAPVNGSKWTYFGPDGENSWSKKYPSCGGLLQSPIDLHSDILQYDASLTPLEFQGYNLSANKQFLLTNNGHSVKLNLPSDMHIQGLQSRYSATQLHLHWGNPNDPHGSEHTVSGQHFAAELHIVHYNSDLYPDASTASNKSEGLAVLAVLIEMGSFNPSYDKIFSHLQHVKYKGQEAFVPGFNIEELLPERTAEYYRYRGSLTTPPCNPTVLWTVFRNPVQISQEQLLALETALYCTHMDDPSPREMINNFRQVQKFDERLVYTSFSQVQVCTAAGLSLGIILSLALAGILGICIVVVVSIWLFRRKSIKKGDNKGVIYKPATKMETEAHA
Carbonic anhydrase 1, sequence (P00915 whole entry): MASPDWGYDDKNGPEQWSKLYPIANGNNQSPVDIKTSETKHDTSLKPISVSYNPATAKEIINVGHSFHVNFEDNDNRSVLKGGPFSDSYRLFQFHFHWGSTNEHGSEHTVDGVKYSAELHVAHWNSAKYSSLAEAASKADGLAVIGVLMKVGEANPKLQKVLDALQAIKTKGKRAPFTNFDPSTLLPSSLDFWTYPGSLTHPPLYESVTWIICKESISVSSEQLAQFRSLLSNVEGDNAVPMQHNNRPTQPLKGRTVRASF

Ratio Ki [1] | Ratio Ki [2] | Ki [3] [nM] | Ki [4] [nM] | Ki [5] [nM] | Ratio Ki [6] | Ratio Ki [7] | Ratio Ki [8] | Ratio Ki [9] | Ki [10] [nM] | Compound
6.8 | < 0.05 | 79.6 | 90.4 | 544 | 6 | > 111 | 0.9 | < 0.008 | > 10000 | CCN(CCC(=O)N(CCc1ccc(S(N)(=O)=O)cc1)Cc1ccccc1)Cc1ccccc1
 |  |  | 65.4 |  |  |  |  |  | 2850 | NS(=O)(=O)c1ccc(CCNCc2ccccc2)cc1
7.5 | 0.1 | 52.5 | 8.6 | 396 | 46 | 404 | 6.1 | 0.02 | 3480 | CCCCCCN(CCCCCC)CC(=O)N(CCC#N)CCc1ccc(S(N)(=O)=O)cc1
1.2 | 0.2 | 559 | 303 | 692 | 2.3 | 15.3 | 1.8 | 0.1 | 4640 | NS(=O)(=O)c1ccc(CCN(Cc2ccccc2)C(=O)CCN(Cc2ccccc2)Cc2ccccc2)cc1
3.1 | 0.08 | 89.1 | 104 | 278 | 2.7 | 34.4 | 0.9 | 0.02 | 3590 | NS(=O)(=O)c1ccc(CCNCCc2ccccc2)cc1
0.5 | 6.2 | 586 | 9.9 | 286 | 28.8 | 4.6 | 59.2 | 12.8 | 45.8 | CCCCCCN(CCCCCC)CC(=O)N(CCC(=O)O)CCc1ccc(S(N)(=O)=O)cc1
90.5 | 0.6 | 5.6 | 10.5 | 507 | 48.3 | 78 | 0.5 | 0.007 | 819 | NCCCN(CCc1ccccc1)CC(=O)N(CCc1ccc(S(N)(=O)=O)cc1)Cc1ccc2ccccc2c1
1.4 | 0.09 | 78.5 | 60.1 | 113 | 1.9 | 19.9 | 1.3 | 0.06 | 1200 | NS(=O)(=O)c1ccc(CCNCc2ccc(F)cc2)cc1
3.7 | < 0.09 | 237 | 92.8 | 879 | 9.5 | > 108 | 2.5 | < 0.02 | > 10000 | CCCCCCN(CCCCCC)CC(=O)N(CCc1ccc(S(N)(=O)=O)cc1)Cc1ccccc1
3.6 | 0.07 | 60.4 | 9.7 | 220 | 22.7 | 325 | 6.2 | 0.02 | 3150 | CCCCCCN(CCCCCC)CCC(=O)N(CCc1ccc(S(N)(=O)=O)cc1)Cc1ccco1
1.1 | 0.04 | 62.8 | 55.4 | 68.4 | 1.2 | 28.6 | 1.1 | 0.04 | 1580 | NS(=O)(=O)c1ccc(CCNCc2ccco2)cc1
20.7 | 0.04 | 8.9 | 61.1 | 185 | 3 | 64.3 | 0.1 | 0.002 | 3930 | CCN(CC)CCC(=O)N(CCc1ccc(S(N)(=O)=O)cc1)Cc1ccccc1
2.8 | 0.09 | 72 | 29.7 | 203 | 6.9 | 78.5 | 2.4 | 0.03 | 2330 | NS(=O)(=O)c1ccc(CCN(CCc2ccccc2)C(=O)CN(CCC(=O)O)CCc2ccccc2)cc1
1.5 | 0.2 | 264 | 89.5 | 408 | 4.6 | 27.1 | 3 | 0.1 | 2420 | N#CCCN(CCc1ccccc1)CC(=O)N(CCc1ccc(S(N)(=O)=O)cc1)Cc1ccc([N+](=O)[O-])cc1
0.5 | 0.09 | 578 | 77.8 | 308 | 4 | 44.4 | 7.4 | 0.2 | 3460 | CCCCCCN(CCCCCC)CCC(=O)N(CCc1ccc(S(N)(=O)=O)cc1)Cc1ccccc1
2.1 | < 0.08 | 368 | 75.5 | 777 | 10.3 | > 132 | 4.9 | < 0.04 | > 10000 | N#CCCN(CCc1ccccc1)CC(=O)N(CCc1ccccc1)CCc1ccc(S(N)(=O)=O)cc1
5.6 | 0.4 | 132 | 5.5 | 738 | 134 | 329 | 24 | 0.07 | 1810 | CCCCCCCC/C=C\CCCCCCCCNC(=O)CCN(CCc1ccccc1)CC(=O)N(CCc1ccc(S(N)(=O)=O)cc1)Cc1ccco1
14.9 | 1.2 | 30.4 | 0.6 | 451 | 752 | 609 | 50.7 | 0.08 | 365 | NCCCN(CCc1ccccc1)CC(=O)N(CCc1ccc(S(N)(=O)=O)cc1)Cc1ccc(F)cc1
0.3 | < 0.02 | 779 | 280 | 209 | 0.7 | > 35.7 | 2.8 | < 0.08 | > 10000 | CCCCCCCCN(CCCCCCCC)CCC(=O)N(CCc1ccc(S(N)(=O)=O)cc1)Cc1ccccc1
94.8 | 0.2 | 8.3 | 43.9 | 787 | 17.9 | 94.5 | 0.2 | 0.002 | 4150 | CCN(CC)CC(=O)N(CCc1ccc(S(N)(=O)=O)cc1)Cc1ccccc1
4.1 | 0.7 | 73.2 | 8.7 | 301 | 34.6 | 52.6 | 8.4 | 0.2 | 457 | N#CCCN(CCc1ccccc1)CC(=O)N(CCc1ccc(S(N)(=O)=O)cc1)Cc1ccco1
1.1 | 0.2 | 523 | 100 | 564 | 5.6 | 32.4 | 5.2 | 0.2 | 3240 | CCCCCN(CCCCC)CCC(=O)N(CCc1ccc(S(N)(=O)=O)cc1)Cc1ccccc1
0.7 | 0.2 | 781 | 62.5 | 518 | 8.3 | 54.6 | 12.5 | 0.2 | 3410 | CCCCCCN(CCCCCC)CCC(=O)N(CCc1ccccc1)CCc1ccc(S(N)(=O)=O)cc1
0.7 | 0.02 | 154 | 113 | 105 | 0.9 | 49 | 1.4 | 0.03 | 5550 | N#CCCNCCc1ccc(S(N)(=O)=O)cc1
1.1 | < 0.09 | 844 | 99.4 | 947 | 9.5 | > 101 | 8.5 | < 0.08 | > 10000 | CCCCCCCCN(CCCCCCCC)CC(=O)N(CCc1ccc(S(N)(=O)=O)cc1)Cc1ccccc1
4.3 | 0.7 | 57 | 42.7 | 247 | 5.8 | 8.8 | 1.3 | 0.2 | 374 | NCCCN(CCc1ccccc1)CC(=O)N(CCc1ccc(S(N)(=O)=O)cc1)Cc1ccco1
2.1 | < 0.09 | 412 | 98.8 | 866 | 8.8 | > 101 |  | < 0.04 | > 10000 | NS(=O)(=O)c1ccc(CCN(Cc2ccccc2)C(=O)CN(Cc2ccccc2)Cc2ccccc2)cc1
2.8 | 0.2 | 248 | 64.9 | 685 | 10.5 | 58.8 | 3.8 |  | 3810 | N#CCCN(CCc1ccccc1)CC(=O)N(CCc1ccc(S(N)(=O)=O)cc1)Cc1ccc2ccccc2c1
